Measured values collected from several papers.
Protocols differ between the studies behind these lines.
Target: BDNF/NT-3 growth factors receptor (NTRK2, Homo sapiens, UniProt Q16620)

SMILES | effect on | technique | concentration | remaining binding [%]
N[C@H]1CCN(c2nccc(-c3cnn4ncccc34)n2)C1 | binding |  | 1 µM | 100
Nc1ncc2c(n1)-c1c([nH]c3ccc(C#CC4CC4)cc13)CCCC2 | binding | competition with immobilised ligand | 1 µM | 77
CN(CCCC(F)(F)F)c1nccc(-c2cnn3ncccc23)n1 | binding |  | 1 µM | 100
Cc1cnc(Nc2ccc(C(=O)N3CCC(N4CCCC4)CC3)cc2)nc1-c1cc2ccccc2s1 | binding | competition with immobilised ligand | 1 µM | 4.1
O=C(NCc1ncc(C(F)(F)F)cc1Cl)c1ccc2c(c1)C1(CCS(=O)(=O)CC1)[C@@H](C1CC1)N2S(=O)(=O)c1ccc(F)cc1 | cell-free assay | competition with immobilised ligand | 1 µM | 71
COc1cnc(Nc2cccc(S(N)(=O)=O)c2)nc1N1CCN(c2ccccc2)C(=O)C1 | binding | competition with immobilised ligand | 1 µM | 100
CCOCCn1cc(C(=O)Nc2ccc(-n3nc(-c4cccnc4)cc3C(F)(F)F)cn2)ccc1=O | cell-free assay | competition with immobilised ligand | 1 µM | 100
CN(C)c1ncc(F)c(-c2cnn3ncccc23)n1 | binding |  | 1 µM | 64
O=C(Nc1cnc(Oc2ccc(F)cc2)nc1)N1CCc2ncccc2[C@@H]1c1ccc(F)cc1 | cell-free assay | competition with immobilised ligand | 1 µM | 100
C=CC(=O)N1CCC(C(=O)NCC(=O)N2CCN(c3nc(-c4cnc(N)nc4C(F)F)nc(N4CCOCC4)n3)CC2)CC1 | binding | competition with immobilised ligand | 1 µM | 89
CN(c1nccc(-c2cnn3ncccc23)n1)C1CC1 | binding |  | 1 µM | 100
O=C(O)[C@@H]1[C@@H](Cn2nnc3ccccc3c2=O)CC[C@H]1C(=O)c1ccc(OCCC2CCOCC2)cc1 | cell-free assay | competition with immobilised ligand | 1 µM | 93
CCN1CCN(Cc2ccc(C(=O)Nc3ccc(C)c(Oc4ccc5c(c4)CC(=O)N5)c3)cc2C(F)(F)F)CC1 | binding | competition with immobilised ligand | 1 µM | 81
O=C(NCCCN1CCOCC1)c1ccc(Nc2ncc(Cl)c(-c3ccc(Cl)s3)n2)cc1 | binding | competition with immobilised ligand | 1 µM | 15
O=C(Nc1c[nH]nc1C(=O)NC1CCNCC1)c1cc(F)cc(F)c1 | binding | competition with immobilised ligand | 1 µM | 71
CN([C@@H]1CCc2c(CC(=O)O)c3cc(S(C)(=O)=O)ccc3n2C1)S(=O)(=O)c1ccc(F)cc1 | cell-free assay | competition with immobilised ligand | 1 µM | 100
O=C(c1ccc(Nc2ncc(Cl)c(-c3ccc(Cl)s3)n2)cc1)N1CCC(N2CCCC2)CC1 | binding | competition with immobilised ligand | 1 µM | 5.3
C[C@H]1CCN(c2nccc(-c3cnn4ncccc34)n2)C1 | binding |  | 1 µM | 61
C[C@@H](c1ccc(-n2cnc3c(N)ncnc32)cc1)N1CCc2nn(C)c(Cc3ccccc3)c2C1=O | binding | competition with immobilised ligand | 0.1 µM | 24
Cc1cnn2ncc(-c3ccnc(N(C)C)n3)c2c1 | binding |  | 1 µM | 84
CSc1cccnc1N1CCN(Cc2nc3ccccc3[nH]2)CC1 | cell-free assay | competition with immobilised ligand | 1 µM | 100
